ChEMBL document CHEMBL4177755, “Combating Drug-Resistant Fungi with Novel Imperfectly Amphipathic Palindromic Peptides” (J Med Chem, 2018)

What was measured:
[1] = Cytotoxicity against HEK293T cells assessed as cell viability at 2 to 64 uM after 24 hrs by MTT assay relative to control; type: cell-based, HEK-293T; settings: human, read-out: Activity
In short: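 MTT viability assay. RAW264.7 or HEK293T cells at (1.0−2.0) × 10^5 per well were exposed to a peptide concentration series for 24 h at 37 °C in 5% CO2. MTT was then added at 0.5 mg/mL final for 4 h; formazan was dissolved in DMSO and read at 570 nm. Results average three independent trials.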

[2] = tested on: Escherichia coli; experiment: Antibacterial activity against Escherichia coli ATCC 25922 after 24 hrs; type: functional; settings: ATCC 25922, 24 h
In short: (§1)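 Broth microdilution. Mid-log bacteria in MHB at a final (0.5−1) × 10^5 CFU/mL were mixed with equal volumes of peptide serially diluted in 0.2% BSA. Plates were incubated 24 h at 37 °C and read at A492. MIC is the lowest concentration inhibiting 95% of growth. Each test was repeated at least 3 times.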

[3] = tested on: Escherichia coli; experiment: Antibacterial activity against Escherichia coli 1005 after 24 hrs; type: functional; settings: Escherichia coli, 1005, 24 h; in short: as §1
[4] = tested on: Staphylococcus aureus; experiment: Antibacterial activity against Staphylococcus aureus ATCC 29213 after 24 hrs; type: functional; settings: ATCC 29213, 24 h
In short: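 Modified NCCLS broth microdilution. Mid-log bacteria at (0.5−1) × 10^5 CFU/mL in MHB were mixed 1:1 with peptide serially diluted in 0.2% BSA and incubated 24 h at 37 °C. Absorbance was read at 492 nm; MIC is the lowest concentration inhibiting 95% of growth. At least 3 repeats.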

[5] = tested on: Salmonella typhimurium; experiment: Bactericidal activity against Salmonella typhimurium ATCC 14028; type: functional, Salmonella enterica subsp. enterica serovar Typhimurium; settings: Salmonella enterica, read-out: MBC99.9
In short: (§2)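 Wells from the 24 h, 37 °C MHB microdilution plates (bacteria at a final (0.5−1) × 10^5 CFU/mL; peptide diluted in 0.2% BSA) were plated on agar and incubated overnight. MBC is the lowest concentration killing >99.9% of cells. Each test was reproduced at least 3 times.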

[6] = Bactericidal activity against Salmonella pullorum ATCC 7913; type: functional, Salmonella enterica subsp. enterica serovar Pullorum; settings: Salmonella enterica, read-out: MBC99.9; in short: as §2
[7] = tested on: Staphylococcus aureus; experiment: Bactericidal activity against Staphylococcus aureus ATCC 29213; type: functional; settings: read-out: MBC99.9; in short: as §2
[8] = tested on: Candida albicans; experiment: Antifungal activity against Candida albicans isolated from alveolar fluid after 48 hrs by broth microdilution method; type: functional
In short: (§3)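 Modified CLSI M27-A2 broth microdilution. Yeast at (0.5−1) × 10^3 CFU/mL in MOPS-buffered RPMI 1640 was mixed 1:1 with peptide serially diluted in 0.2% BSA and incubated 48 h at 28 °C. Absorbance was read at 492 nm; MIC is the lowest concentration inhibiting 95% of growth. Triplicate, three biological replicates.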

[9] = tested on: Candida albicans; experiment: Antifungal activity against fluconazole-resistant Candida albicans 56452 after 48 hrs by broth microdilution method; type: functional; settings: Candida albicans, 56452, 48 h; in short: as §3
[10] = tested on: Candida albicans; experiment: Antifungal activity against Candida albicans 14936 after 48 hrs by broth microdilution method; type: functional; settings: Candida albicans, 14936, 48 h; in short: as §3
[11] = tested on: Candida tropicalis; experiment: Antifungal activity against Candida tropicalis cgmcc 2.1975 after 48 hrs by broth microdilution method; type: functional; settings: cgmcc 2.1975, 48 h
In short: (§4)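 Modified CLSI M27-A2 broth microdilution. Yeast were suspended in MOPS-buffered RPMI 1640 at a final (0.5−1) × 10^3 CFU/mL and mixed 1:1 with peptide serially diluted in 0.2% BSA. Plates were incubated 48 h at 28 °C and read at A492. MIC is the lowest concentration giving 95% inhibition. Run in triplicate with three biological replicates.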

[12] = tested on: Pichia kudriavzevii; experiment: Antifungal activity against Candida krusei cgmcc 2.1857 after 48 hrs by broth microdilution method; type: functional; settings: cgmcc 2.1857, 48 h; in short: as §4
[13] = tested on: Candida parapsilosis; experiment: Antifungal activity against Candida parapsilosis cgmcc 2.3989 after 48 hrs by broth microdilution method; type: functional; settings: Lodderomyces parapsilosis, cgmcc 2.3989, 48 h; in short: as §4
[14] = tested on: Candida albicans; experiment: Fungicidal activity against Candida albicans SP3931 after 96 hrs; type: functional; settings: SP3931, 96 h, read-out: MFC99.9
In short: (§5)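 After the 48 h, 28 °C broth microdilution in MOPS-buffered RPMI 1640 (inoculum (0.5−1) × 10^3 CFU/mL), 50 μL from each well was plated on YM agar for a further 48 h at 28 °C. MFC is the lowest concentration killing at least 99.9% of cells. Triplicate, three biological replicates.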

[15] = tested on: Candida albicans; experiment: Fungicidal activity against Candida albicans SP3903 after 96 hrs; type: functional; settings: SP3903, 96 h, read-out: MFC99.9; in short: as §5
[16] = tested on: Candida albicans; experiment: Fungicidal activity against Candida albicans SP3902 after 96 hrs; type: functional; settings: SP3902, 96 h, read-out: MFC99.9; in short: as §5
[17] = tested on: Candida albicans; experiment: Fungicidal activity against Candida albicans SP3876 after 96 hrs; type: functional; settings: SP3876, 96 h, read-out: MFC99.9; in short: as §5
[18] = tested on: Candida albicans; experiment: Fungicidal activity against Candida albicans isolated from alveolar fluid after 96 hrs; type: functional; settings: read-out: MFC99.9; in short: as §5
[19] = tested on: Candida albicans; experiment: Fungicidal activity against fluconazole-resistant Candida albicans 56452 after 96 hrs; type: functional; settings: Candida albicans, 56452, 96 h; read-out: MFC99.9; in short: as §5
[20] = tested on: Candida albicans; experiment: Fungicidal activity against fluconazole-resistant Candida albicans 56214 after 96 hrs; type: functional; settings: Candida albicans, 56214, 96 h; read-out: MFC99.9; in short: as §5
[21] = tested on: Candida albicans; experiment: Fungicidal activity against Candida albicans 14936 after 96 hrs; type: functional; settings: Candida albicans, 14936, 96 h; read-out: MFC99.9; in short: as §5
[22] = tested on: Candida albicans; experiment: Fungicidal activity against fluconazole-resistant Candida albicans 17546 after 96 hrs; type: functional; settings: Candida albicans, 17546, 96 h; read-out: MFC99.9; in short: as §5
[23] = tested on: Candida tropicalis; experiment: Fungicidal activity against Candida tropicalis cgmcc 2.1975 after 96 hrs; type: functional; settings: cgmcc 2.1975, 96 h, read-out: MFC99.9
In short: (§6)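 Wells from the 48 h, 28 °C RPMI 1640/MOPS microdilution plates were plated on YM agar and incubated a further 48 h at 28 °C. MFC is the lowest concentration killing at least 99.9% of cells. Run in triplicate with three biological replicates.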

[24] = tested on: Candida parapsilosis; experiment: Fungicidal activity against Candida parapsilosis cgmcc 2.3989 after 96 hrs; type: functional; settings: Lodderomyces parapsilosis, cgmcc 2.3989, 96 h; read-out: MFC99.9; in short: as §6
[25] = tested on: Escherichia coli; experiment: Antibacterial activity against Escherichia coli ATCC 25922 after 18 hrs in presence of KCl by broth dilution method; type: functional; settings: ATCC 25922, 18 h
[26] = tested on: Escherichia coli; experiment: Antibacterial activity against Escherichia coli ATCC 25922 after 18 hrs in presence of CaCl2 by broth dilution method; type: functional; settings: ATCC 25922, 18 h
[27] = tested on: Escherichia coli; experiment: Antibacterial activity against Escherichia coli ATCC 25922 after 18 hrs in presence of ZnCl2 by broth dilution method; type: functional; settings: ATCC 25922, 18 h
[28] = tested on: Escherichia coli; experiment: Antibacterial activity against Escherichia coli ATCC 25922 after 18 hrs in presence of FeCl3 by broth dilution method; type: functional; settings: ATCC 25922, 18 h
[29] = tested on: Candida albicans; experiment: Antifungal activity against Candida albicans cgmcc 2.2086 in presence of NaCl by broth dilution method; type: functional
[30] = tested on: Candida albicans; experiment: Antifungal activity against Candida albicans cgmcc 2.2086 in presence of NH4Cl by broth dilution method; type: functional
[31] = tested on: Candida albicans; experiment: Antifungal activity against Candida albicans cgmcc 2.2086 in presence of CaCl2 by broth dilution method; type: functional
[32] = tested on: Candida albicans; experiment: Antifungal activity against Candida albicans cgmcc 2.2086 in presence of ZnCl2 by broth dilution method; type: functional

Row | Substance | viability at 24 h, up to 64 µM [1] [%] | MIC95 [2] [µM] | MIC95 [3] [µM] | MIC95 [4] [µM] | MBC [5] [µM] | MBC [6] [µM] | MBC [7] [µM] | MIC95 [8] [µM] | MIC95 [9] [µM] | MIC95 [10] [µM] | MIC95 [11] [µM] | MIC95 [12] [µM] | MIC95 [13] [µM] | MFC [14] [µM] | MFC [15] [µM] | MFC [16] [µM] | MFC [17] [µM] | MFC [18] [µM] | MFC [19] [µM] | MFC [20] [µM] | other results
1 | H-RRIRIIIRIRR-NH2 | > 85 | 4 | 4 | 4 | 4 | 4 | 8 | 2 | 1 | 2 | 1 | 2 | 4 | 4 | 1 | 2 | 1 | 4 | 1 | 2 | MFC [21]: 2 µM; MFC [22]: 2 µM; MFC [23]: 2 µM; MFC [24]: 8 µM; MIC [25]: 4 µM; MIC [26]: 8 µM; MIC [27]: 4 µM; MIC [28]: 4 µM; MIC [29]: 4 µM; MIC [30]: 2 µM; MIC [31]: 4 µM; MIC [32]: 2 µM
2 | H-RRLRLLLRLRR-NH2 | 70 to 80 | 4 | 4 | 16 | 4 | 8 | 16 | 4 | 4 | 8 | 2 | 4 | 64 | 16 | 2 | 4 | 4 | 8 | 8 | 8 | MFC [21]: 8 µM; MFC [22]: 16 µM; MFC [23]: 4 µM; MFC [24]: 64 µM; MIC [25]: 4 µM; MIC [26]: 4 µM; MIC [27]: 4 µM; MIC [28]: 8 µM; MIC [29]: 64 µM; MIC [30]: 8 µM; MIC [31]: 64 µM; MIC [32]: 8 µM
3 | H-RRWRWWWRWRR-NH2 | 70 to 80 | 4 | 4 | 2 | 8 | 4 | 4 | 4 | 4 | 8 | 2 | 2 | 8 | 8 | 4 | 4 | 4 | 8 | 4 | 8 | MFC [21]: 8 µM; MFC [22]: 4 µM; MFC [23]: 4 µM; MFC [24]: 16 µM; MIC [25]: 4 µM; MIC [26]: 8 µM; MIC [27]: 4 µM; MIC [28]: 4 µM; MIC [29]: 8 µM; MIC [30]: 4 µM; MIC [31]: 8 µM; MIC [32]: 4 µM
4 | H-RWRWWWRWR-NH2 | 70 to 80 | 4 | 2 | 4 | 4 | 8 | 16 | 8 | 4 | 8 | 2 | 4 | 16 | 16 | 8 | 16 | 4 | 16 | 4 | 8 | MFC [21]: 8 µM; MFC [22]: 2 µM; MFC [23]: 2 µM; MFC [24]: 32 µM; MIC [25]: 4 µM; MIC [26]: 4 µM; MIC [27]: 2 µM; MIC [28]: 4 µM; MIC [29]: 16 µM; MIC [30]: 8 µM; MIC [31]: 32 µM; MIC [32]: 8 µM
